Assay outcomes (PubChem)
E coli WT exp: growth inhibitors of wild-type E. coli, primary screen, strain BW25113, expanded library, OD600; hit rate 0.15% among 98,000; AID 710, 2007; growth inhibition, % at 100 µM; OD600 absorbance;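 active = growth inhibition above about 50% at one test dose, limit read from the data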;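 also: growth measured after 20 h incubation at 37 °C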
CYP2C9 act: human CYP2C9 activators, primary screen, biochemical, luminescence; recombinant CYP2C9, luciferin-H conversion; stronger effect = higher value; factor 1 = untreated enzyme, 0 = blocked; Cytochrome P450 2C9 (Homo sapiens), P11712; AID 1024, 2008; activation factor at 5 µM; hit rate 1.4% among 96,000;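 active = activation factor of 2 or more for CYP2C9 at a 5 µM dose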
Target sequence (P11712 whole entry, looked up): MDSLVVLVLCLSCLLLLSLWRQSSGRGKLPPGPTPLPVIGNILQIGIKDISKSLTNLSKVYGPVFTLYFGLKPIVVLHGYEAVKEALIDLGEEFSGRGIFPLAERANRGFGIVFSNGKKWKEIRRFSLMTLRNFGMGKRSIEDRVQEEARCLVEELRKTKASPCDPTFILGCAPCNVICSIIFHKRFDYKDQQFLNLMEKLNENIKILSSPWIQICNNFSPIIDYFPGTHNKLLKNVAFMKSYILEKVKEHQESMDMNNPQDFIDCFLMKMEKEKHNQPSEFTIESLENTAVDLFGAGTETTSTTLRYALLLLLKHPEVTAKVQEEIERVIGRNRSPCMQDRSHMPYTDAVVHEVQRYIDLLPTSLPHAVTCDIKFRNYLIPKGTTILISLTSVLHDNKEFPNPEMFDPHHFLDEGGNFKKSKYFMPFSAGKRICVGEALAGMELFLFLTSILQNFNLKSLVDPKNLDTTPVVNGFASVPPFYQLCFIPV
CYP2C9 inh: blockers of cytochrome P450 2C9 activity – biochemical, luminescence, ADME assay, primary screen; CYP2C9 Supersomes, luciferin-H conversion; inhibition, % at 5 µM; AID 777, 2007; hit rate 20% among 96,000;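 active = blocking of liver enzyme CYP2C9 beyond about 50% at 5 µM, limit read from the data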
CYP2C19 activ: human CYP2C19 activators, primary screen, biochemical, luminescence | Cytochrome P450 2C19 (Homo sapiens), P33261 | recombinant CYP2C19, luciferin-H EGE luminescence; stronger effect = higher value; 0 = fully inhibited enzyme, 1 = untreated enzyme | activation factor at 5 µM | 96,000 tested, under 10 active;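 active = activation factor of at least 2 at 5 µM in the primary screen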
CYP2C19 inhib: blockers of cytochrome P450 2C19 activity – biochemical, luminescence, ADME assay, primary screen; CYP2C19 Supersomes, luciferin-H EGE luminescence, 30 min; inhibition, % at 5 µM; hit rate 21% among 96,000;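 active = CYP2C19 inhibition above a set limit at 5 µM in the primary screen, cut at about 50% in these data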
Ecoli tolC: growth inhibitors of E. coli tolC mutant, primary screen, strain BW25113 ΔtolC::kan, 384-well; growth inhibition, % at 10 µM (by protocol); OD615; hit rate 2.2% among 65,000;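 active = growth inhibition at or above a cutoff equal to the mean over every tested compound plus 3 SD, cut at about 60% in these data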;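 also: growth measured after 20 h incubation at 37 °C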
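Signal: optical density read at 615 nm; Assay system: E. coli ΔtolC::kan strain BW25113; Times: 20 h incubation with compound, 37 °C; Dosing: 10 µM final, single dose.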
Of the large screens only hits and unclear results are named; the others gave an inactive call. Most compounds without a hit are left out; they make up all but 29% or so of the library.

O=S(=O)(c1ccc(Cl)cc1)N1CCCC1c1nc(-c2ccc(Cl)cc2)no1 (stereo unspecified)	none (no result: CYP2C9 act, CYP2C9 inh, CYP2C19 activ, CYP2C19 inhib, Ecoli tolC)
CCOC(=O)c1cnn(-c2ncnc3sc4c(c23)CCC4)c1N	none
O=C(Cn1c(=O)n(Cc2ccco2)c(=O)c2c3c(sc21)CCCCC3)c1ccccc1	CYP2C9 inh 53 (no result: Ecoli tolC)
COc1cc(S(=O)(=O)NC2CCCCC2)ccc1F	CYP2C9 act 2.1, CYP2C19 inhib 85.0 (no result: Ecoli tolC)
Cc1ccc(C2N(c3ccc(F)cc3)C(=O)C3CCCN32)cc1 (stereo unspecified)	CYP2C19 inhib 50.1
COc1ccc(NC(=O)C(c2ccc(C)cc2)N(C)C(=O)c2cnccn2)cc1 (stereo unspecified)	CYP2C9 inh 53, CYP2C19 inhib 52
CCOC(=O)c1ccccc1NS(=O)(=O)c1ccc(S(=O)(=O)N2CCCC2)cc1	CYP2C9 inh 90.6, CYP2C19 inhib 97.1
Cc1ccc(C(=O)OCC(=O)Nc2ncc(Cl)cc2Cl)cc1NC(=O)c1ccco1	CYP2C9 inh 69, CYP2C19 inhib 92 (no result: Ecoli tolC)
CCOC(=O)C1CCCN(c2ncnc3c2oc2ccccc23)C1 (stereo unspecified)	CYP2C19 inhib 69.0
Cc1cc(-c2ccco2)c(C#N)c2nc3ccccc3n12	Ecoli tolC 81.0
CCCNC(=O)c1ccc(N(Cc2ccccc2)S(C)(=O)=O)cc1	none (no result: Ecoli tolC)
CNC(=O)C1CCCN1S(=O)(=O)c1ccc(OC)cc1 (stereo unspecified)	none
COC(=O)c1ccc(NC(=O)c2ccc(C)cc2)o1	none (no result: Ecoli tolC)
Cc1ccc(-c2nn3nnnc3c3ccccc23)cc1	none
O=C(NCCO)c1scc2c1OCCO2	none
O=C(NCc1ccco1)Nc1ccc(Br)cc1Cl	CYP2C9 inh 53
Cn1c(CSc2ncn[nH]2)nc2ccccc21	none
Cc1c(C#N)c2ncnc(-c3ccccc3)c2n1-c1ccccc1	none
CCc1cc2ccccc2nc1SCC(=O)N1CCN(C(=O)c2ccco2)CC1	CYP2C9 inh 80.3, CYP2C19 inhib 83.0
c1ccc(CCc2nc(-c3ccccn3)no2)cc1	CYP2C19 inhib 54.8
O=C(CCc1n[nH]c(=O)[nH]c1=O)N1CCOCC1	none
COc1cc(/C=N/n2cnnc2)ccc1OCc1ccc(C)cc1	CYP2C9 inh 70 (no result: Ecoli tolC)
N#Cc1c(-c2ccccc2)ccn(Cc2ccccc2Cl)c1=O	CYP2C19 inhib 54 (no result: Ecoli tolC)
O=C(CC12CC3CC(CC(C3)C1)C2)NCC(=O)N1CCc2ccccc2C1	none (no result: Ecoli tolC)
COC(=O)Oc1c(Br)c(=O)oc2ccccc12	none (no result: CYP2C9 act, CYP2C9 inh, CYP2C19 activ, CYP2C19 inhib)
CC1CN(C)C(C)CC1NCc1ccc2c(c1)OCO2 (stereo unspecified)	none
COC(=O)CSc1nc(-c2cccs2)ccc1C#N	none
CSCCC(NS(=O)(=O)c1ccc(Cl)cc1)C(=O)OCC(=O)NC1CCCCC1 (stereo unspecified)	none (no result: Ecoli tolC)
O=C(CSc1nnc(CNc2ccccc2)o1)N1CCCc2ccccc21	none
CCOC(=O)Cc1csc(NS(=O)(=O)c2ccc3c4c(cccc24)C(=O)N3CC)n1	CYP2C9 inh 95
CCCCOc1nc2ccccc2nc1C(C#N)S(=O)(=O)c1ccccc1 (stereo unspecified)	CYP2C9 inh 77.4, CYP2C19 inhib 77.8
CC1CC(C)CN(CCCNC(=O)C2CCC(=O)N2C2CCCC2)C1 (stereo unspecified)	none
O=C(CSc1nnc(-c2cccnc2)n1Cc1ccco1)N1c2ccccc2Sc2ccccc21	none
N#CC(c1cccc(C(F)(F)F)c1)(c1ncc(C(F)(F)F)cc1Cl)N1CCOCC1 (stereo unspecified)	CYP2C19 inhib 52.0 (no result: Ecoli tolC)
CCOc1cc(C(=O)Nc2ccc3c4c(cccc24)C(=O)N3CC)cc(OCC)c1OCC	CYP2C9 inh 57.2 (no result: Ecoli tolC)
O=C(C1CCCN(S(=O)(=O)c2cccs2)C1)N1CCN(C2CCCCC2)CC1 (stereo unspecified)	none
CCOC(=O)c1ccc(Nc2cc(C)nc(-c3ccccc3O)n2)cc1	CYP2C9 inh 57
Cc1cc(C)c(S(C)(=O)=O)c(S(=O)c2ccc(Cl)cc2)n1 (stereo unspecified)	CYP2C9 inh 57.6 (no result: Ecoli tolC)
CCCCCSc1nc2c(c(=O)[nH]c(=O)n2C)n1CCc1ccccc1	none (no result: E coli WT exp)
O=c1cc(O)c2c(=O)[nH]c(=O)n(-c3ccccc3)c2[nH]1	none
c1cc2c3c(cccc3c1)NC1(CCCCC1)N2	CYP2C9 inh 52, CYP2C19 inhib 72 (no result: Ecoli tolC)
Cc1occc1C(=O)Nc1ccc(Br)cc1F	CYP2C19 inhib 50 (no result: Ecoli tolC)
CCCCc1nc2ccccc2n1Cc1nnc2n1-c1ccccc1SC2	CYP2C9 inh 92, CYP2C19 inhib 91
CCOC(=O)C1CCN(c2c(NCc3ccc(C(=O)NC4CCCC4)cc3)c(=O)c2=O)CC1	CYP2C9 inh 60.6 (no result: Ecoli tolC)
O=C(Nc1ccc(Cl)cc1F)C1CCN(S(=O)(=O)c2cccnc2)CC1	none
N#CCSc1ncnc2sc3c(c12)CCC3	none
O=C(CCC1COc2ccccc2O1)Nc1cccnc1 (stereo unspecified)	CYP2C19 inhib 81.2
CCOC(=O)CCn1nc(-c2ccc(Cl)cc2)cc1N	CYP2C19 inhib 79
CCOC(=O)c1c(C)[nH]c(C)c1C(=O)COC(=O)CNC(=O)c1ccc(OCC)cc1	CYP2C19 inhib 53
Cc1nc2ccccc2nc1OCC(=O)N1CCN(c2ccccc2)CC1	none
CC(C)(C)C(=O)NC1CCN(C(=O)N2CCCC2)CC1	CYP2C19 inhib 53
Cc1ccc(C)c(NC(=O)C(C)CC2COCCO2)c1 (stereo unspecified)	none (no result: Ecoli tolC)
CC1=CC(C#N)(C#N)C(C#N)(C#N)C(c2ccccc2)N1 (stereo unspecified)	CYP2C9 inh 90
CCOc1cc(/C=N/n2cnnc2)ccc1O	none
Cc1ccc(C)c(C(=O)CSc2n[nH]c(C)n2)c1	CYP2C19 inhib 57
Cc1cc(N2CCN(C(c3ccccc3)c3ccc(Cl)cc3)CC2)n2ncnc2n1 (stereo unspecified)	none (no result: E coli WT exp, CYP2C9 act, CYP2C9 inh, CYP2C19 activ, CYP2C19 inhib)
CCN(Cc1nc2ccccc2c(=O)[nH]1)Cc1cc(=O)oc2cc(OC)ccc12	CYP2C9 inh 52 (no result: Ecoli tolC)
O=C(CN(C(=O)CCC(=O)Nc1nccs1)c1cccc(F)c1)NCC1CCCO1 (stereo unspecified)	none
CCOc1ccc(N(CC(=O)NCC(C)C)S(C)(=O)=O)cc1	CYP2C19 inhib 60
COc1ccc(S(=O)(=O)N(C)CC(=O)O)c2ccccc12	none
Nc1nc(-c2c[nH]c3ccccc23)cs1	none
COc1ccc(S(=O)(=O)N[C@H](C(=O)O)C(C)C)cc1	none
Cc1ccc(CNC(=O)CSc2nnnn2C)cc1	none (no result: Ecoli tolC)
CCOc1cc(N2CCOCC2)c(OCC)cc1NC(=O)COC(=O)CCc1c[nH]c2ccccc12	none
